Measured values published in paper PMC9830076 (International Journal of Nanomedicine, 2023).
Structures can show the parent of a compound that is named as a salt.

Columns and labels:
[1] = low solubility and high permeability; cited from earlier work
Caco-2 cells = test: Endocytosis and intracellular trafficking mechanism with pathway inhibitors; format: cell-based; details: for effect of intracellular transport inhibitor on the content of intracellular 6-MP: 200 μM 6-MPNs, 2 h; for effect of endocytosis inhibitor on the internalization of 6-MPNs: 100 μM 6-MPNs, 0.5 h, intracellular 6-MP by HPLC
Summary of the method: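 Caco-2 cells in 12-well plates at 1×10^5 cells/mL, grown to 90% confluency, preincubated 0.5 h with inhibitors, PBS-washed ×3. Endocytosis inhibitors (MβCD, genistein, EIPA, Cyt D, CPZ, dynasore) co-incubated with 100 μM test nanoparticles or crystals, 37°C, 0.5 h. Trafficking inhibitors (BFA, monensin, Baf-A1, nocodazole) with 200 μM, 37°C, 2 h. Inhibitor levels as in preincubation; intracellular 6-MP by HPLC.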

MRP4 transporter = target: T1, MRP4 transporter (Homo sapiens, UniProt O15439); test: Effect of MRP4 transporter; format: cell-based; details: Caco-2 cells, indomethacin 30 μM, 100 μM 6-MPNs or 6-MPCs, 2 h
T1 sequence (O15439 1-1325): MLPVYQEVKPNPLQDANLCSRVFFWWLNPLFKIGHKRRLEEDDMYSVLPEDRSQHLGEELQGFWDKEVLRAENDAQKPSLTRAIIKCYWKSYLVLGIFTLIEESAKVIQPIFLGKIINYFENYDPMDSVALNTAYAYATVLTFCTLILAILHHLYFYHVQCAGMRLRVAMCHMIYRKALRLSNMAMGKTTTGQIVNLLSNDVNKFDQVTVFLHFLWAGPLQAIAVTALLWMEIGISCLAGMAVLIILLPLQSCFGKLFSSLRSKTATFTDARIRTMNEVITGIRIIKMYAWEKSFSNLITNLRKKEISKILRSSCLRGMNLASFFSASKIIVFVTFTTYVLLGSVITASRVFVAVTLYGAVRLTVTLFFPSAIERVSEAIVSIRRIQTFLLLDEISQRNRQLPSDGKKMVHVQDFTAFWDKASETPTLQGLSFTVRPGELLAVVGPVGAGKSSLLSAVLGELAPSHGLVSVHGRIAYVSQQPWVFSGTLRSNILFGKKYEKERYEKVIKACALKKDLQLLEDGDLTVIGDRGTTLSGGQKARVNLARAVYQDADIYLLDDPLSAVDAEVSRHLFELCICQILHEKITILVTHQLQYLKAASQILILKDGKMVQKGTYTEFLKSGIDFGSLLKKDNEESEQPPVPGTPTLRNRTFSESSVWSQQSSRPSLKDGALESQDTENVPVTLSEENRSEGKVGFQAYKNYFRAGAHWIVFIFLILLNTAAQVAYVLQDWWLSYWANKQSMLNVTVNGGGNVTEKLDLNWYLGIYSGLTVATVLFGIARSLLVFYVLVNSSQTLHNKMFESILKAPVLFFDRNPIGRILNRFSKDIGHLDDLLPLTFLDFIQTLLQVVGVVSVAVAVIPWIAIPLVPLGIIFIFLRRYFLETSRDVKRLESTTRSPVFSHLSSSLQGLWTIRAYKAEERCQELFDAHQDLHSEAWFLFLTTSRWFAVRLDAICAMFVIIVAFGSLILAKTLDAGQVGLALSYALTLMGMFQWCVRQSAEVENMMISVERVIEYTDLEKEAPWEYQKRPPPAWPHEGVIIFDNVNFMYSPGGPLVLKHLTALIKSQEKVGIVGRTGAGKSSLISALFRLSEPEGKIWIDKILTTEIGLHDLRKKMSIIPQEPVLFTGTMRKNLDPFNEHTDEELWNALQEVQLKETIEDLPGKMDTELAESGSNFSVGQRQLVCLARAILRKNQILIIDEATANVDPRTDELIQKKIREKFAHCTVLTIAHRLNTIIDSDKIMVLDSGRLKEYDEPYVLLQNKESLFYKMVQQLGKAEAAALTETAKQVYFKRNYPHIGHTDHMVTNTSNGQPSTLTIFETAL
Summary of the method: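 Caco-2 cells grown in 6-well plates to 90% confluency, preincubated 0.5 h at 37°C with 30 μM indomethacin (MRP4 inhibitor), PBS-washed ×3, then exposed 2 h to 100 μM test nanoparticles or crystals plus 30 μM indomethacin; controls without indomethacin. Cells PBS-washed and RIPA/1% PMSF-lysed; 6-MP in lysate by HPLC, total protein by BCA.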

Row | Compound | effect of intracellular transport inhibitor on the content of intracellular 6-MP (Caco-2 cells) | effect of endocytosis inhibitor on the internalization of 6-MPNs (Caco-2 cells) | also measured
1 | Sc1ncnc2nc[nH]c12 [6-MP, 6-Mercaptopurine] | – | – | biopharmaceutic classification system (BCS) class [1]: class II
2 | C[C@H]1CCC/C=C/[C@@H]2C[C@H](O)C[C@H]2[C@H](O)/C=C/C(=O)O1 [Brefeldin A] | significantly enhanced | – | –
3 | CO/C1=C\C(C)=C\[C@@H](C)[C@@H](O)[C@@H](C)C/C(C)=C/C=C/[C@H](OC)[C@@H]([C@@H](C)[C@@H](O)[C@H](C)[C@@]2(O)C[C@@H](O)[C@H](C)[C@@H](C(C)C)O2)OC1=O [Bafilomycin A1] | significantly enhanced | – | –
4 | COc1ccc2c(c1)c(CC(=O)O)c(C)n2C(=O)c1ccc(Cl)cc1 [indomethacin] | – | – | effect on intracellular accumulation of 6-MP (MRP4 transporter): increased
5 | C=C1[C@@H](C)[C@H]2[C@H](Cc3ccccc3)NC(=O)[C@]23[C@H](OC(C)=O)/C=C/[C@@](C)(O)C(=O)[C@@H](C)C/C=C/[C@H]3[C@@H]1O [Cyt D, cytochalasin D] | – | less influence | –
6 | COC(=O)Nc1nc2ccc(C(=O)c3cccs3)cc2[nH]1 [Nocodazole, nocodazole] | significantly enhanced | – | –
7 | O=C(N/N=C/c1ccc(O)c(O)c1)c1cc2ccccc2cc1O [Dynasore, dynasore] | – | obviously reduced | –
8 | Methyl-beta-cyclodextrin [MβCD] | – | obviously reduced | –
9 | CC[C@@]1([C@@H]2O[C@@H]([C@H]3O[C@@](O)(CO)[C@H](C)C[C@@H]3C)C[C@@H]2C)CC[C@H]([C@]2(C)CC[C@]3(C[C@H](O)[C@@H](C)[C@@H]([C@@H](C)[C@@H](OC)[C@H](C)C(=O)O)O3)O2)O1 [Monensin] | significantly enhanced | – | –
10 | CCN(c1nc(N)c(C(=O)NC(=N)N)nc1Cl)C(C)C [EIPA, ethyl-isopropyl-amiloride] | – | obviously reduced | –
11 | CN(C)CCCN1c2ccccc2Sc2ccc(Cl)cc21 [CPZ, chlorpromazine hydrochloride] | – | less influence | –
12 | O=c1c(-c2ccc(O)cc2)coc2cc(O)cc(O)c12 [Genistein, genistein] | – | less influence | –
